Here are results for eight compounds from ChEMBL document CHEMBL4251571, “Design, syntheses and lipid accumulation inhibitory activities of novel resveratrol mimics” (Eur J Med Chem, 2018).

Calls of active or inactive are those of the source. No cut-off for these calls is given here. A value given as a limit tells only on which side of the number the result lay.

Data set [1] concerns 3T3-L1. Description: Inhibition of triglyceride accumulation in mouse 3T3L1 cells after 3 days. The format is functional, cell-based. Conditions: in the assay text read “after 6 days” for “after 3 days”. An outline of the steps: (§1)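 3T3-L1 preadipocytes differentiated from 2 days post-confluence: 3 days in DMEM/10% FBS with insulin, dexamethasone, 0.5 mM IBMX and biotin, then 3 days with insulin only. Compounds in DMSO (0.1% DMSO vehicle) given on days 0 and 3. Berberine as positive control. Cells washed in ice-cold PBS and lysed; triglyceride measured with a commercial kit. Reported as TG relative to […] cells, mean ± SD of three independent experiments.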

Data set [2] in a line: Cytotoxicity against HEK293T cells after 24 hrs by MTT assay. Type of data set: cell-based, HEK-293T. The conditions noted are these: human. The gist of the method: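 HEK293T seeded 5000/well, grown overnight, then exposed to a range of compound concentrations for 24 h with 0.5% DMSO vehicle. MTT (0.05 mg/well) added for 4 h, formazan dissolved in DMSO, absorbance read at 492 nm after 20 min shaking. Percentage computed as (A experiment − A blank)/(A control − A blank).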
In general terms: Formazan colour is commonly taken as a measure of viable cells.

For data set [3], the system named is 3T3-L1. Description: Effect on ACC mRNA expression in mouse 3T3L1 cells at 10 uM after 3 days by qRT-PCR method. The format is functional, cell-based. The gist of the method: (§2)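 Compounds were added to 3T3-L1 cells during cocktail-induced differentiation. Total RNA was extracted with RNAiso plus, and 1 µg was reverse-transcribed before real-time qPCR. Mouse primers were used for AMPK, ACC, SREBP-1c and FABP4. Mean ± SD of 3 independent experiments versus vehicle.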
(In qPCR the cycle at which signal appears reflects the starting amount.)

For data set [4], the system named is 3T3-L1. Description: Inhibition of triglyceride accumulation in mouse 3T3L1 cells at 10 uM after 3 days relative to control. The conditions noted are these: 3T3-L1, 72 h. The format is functional. The gist of the method: as §1
Data set [5] deals with 3T3-L1. The experiment in a line: Downregulation of SREBP-1c mRNA expression in mouse 3T3L1 cells at 10 uM after 3 days by RT-qPCR method. Type of data set: functional, cell-based. The gist of the method: as §2
For data set [6], the species on record is Mus musculus. The experiment in a line: Induction of AMPKalpha phosphorylation in mouse 3T3L1 cells at 10 uM after 3 days by Western blotting method relative to control. The format is cell-based. An outline of the steps: (§3)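 3T3-L1 lysates were made in NP-40/deoxycholate/SDS buffer with protease and phosphatase inhibitors, then transferred to membranes. Membranes were blocked 2 h in 5% skim milk/TBST and probed with antibodies to phospho-Thr172 and total AMPKα, phospho-Ser79 and total ACC, SIRT1, PPARγ, SREBP-1c and FABP4. Detection was by ECL, with densitometry normalized to α-tubulin. Mean ± SD of 3 independent experiments.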

For data set [7], the species on record is Mus musculus. The experiment in a line: Induction of AMPKalpha phosphorylation in mouse 3T3L1 cells assessed as increase in ACC phosphorylation at 10 uM after 3 days by Western blotting method relative to control. Type of data set: cell-based. The gist of the method: as §3
In general terms: Immunoblotting shows a protein as a band on a membrane.

The test system of data set [8] is 3T3-L1. The experiment in a line: Inhibition of triglyceride accumulation in mouse 3T3L1 cells at 1 to 10 uM after 6 days by ORO staining-based microscopic method. Type of data set: functional, cell-based. The gist of the method:
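Differentiating 3T3-L1 cells received compounds in DMSO with the differentiation cocktail over 6 days, with 0.1% DMSO vehicle and berberine control. On day 6, cells fixed 1 h in 10% formaldehyde/PBS at room temperature and stained 30 min with fresh Oil Red O. After water washes, they were imaged at 10× magnification under constant light settings. Undifferentiated cells served as reference.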

For data set [9], the system named is 3T3-L1. Description: Effect on AMPKalpha mRNA expression in mouse 3T3L1 cells at 10 uM after 3 days by qRT-PCR method. The format is functional, cell-based. An outline of the steps: as §2
The subject of data set [10] is 3T3-L1. The experiment in a line: Downregulation of FABP4 mRNA expression in mouse 3T3L1 cells at 10 uM after 3 days by RT-qPCR method. The format is functional, cell-based. An outline of the steps:
as §2

For data set [11], the system named is 3T3-L1. The experiment in a line: Upregulation of SIRT1 mRNA expression in mouse 3T3L1 cells at 10 uM after 3 days by qRT-PCR method. Type of data set: functional, cell-based.
The subject of data set [12] is 3T3-L1. The experiment in a line: Upregulation of SIRT1 protein expression in mouse 3T3L1 cells at 10 uM after 3 days by Western blotting method. The format is functional, cell-based. The gist of the method: as §3
Data set [13] relates to 3T3-L1. The experiment in a line: Downregulation of PPARgamma mRNA expression in mouse 3T3L1 cells at 10 uM after 3 days by RT-qPCR method. Type of data set: functional, cell-based.
Data set [14] relates to 3T3-L1. The experiment in a line: Downregulation of SREBP-1c protein expression in mouse 3T3L1 cells at 10 uM after 3 days by Western blotting method. Type of data set: functional, cell-based. An outline of the steps: as §3
Data set [15] concerns 3T3-L1. Description: Downregulation of FABP4 protein expression in mouse 3T3L1 cells at 10 uM after 3 days by Western blotting method. Type of data set: functional, cell-based. An outline of the steps: as §3
Data set [16] relates to 3T3-L1. Description: Downregulation of PPARgamma protein expression in mouse 3T3L1 cells at 10 uM after 3 days by Western blotting method. The format is functional, cell-based. An outline of the steps:
as §3

With `O=c1cc(O)cc(/C=C/c2ccccc2Cl)[nH]1`, in the data set on 3T3-L1 [1], the inhibition (commonly the percentage by which the read-out fell short of the control) is “Dose-dependent effect”.
For `O=c1cc(O)cc(/C=C/C2CCCCC2)[nH]1`, the CC50 (in general, the concentration at which the toxic effect on the cells reaches its halfway point) at 24 h in data set [2] came out at 13.8 µM. In addition, the outcome in the data set on 3T3-L1 [3] and in the data set with 3T3-L1 [9] was inactive. For the same compound, in the data set on 3T3-L1 [4], 10 µM produced 78.4% inhibition. In addition, the result in the data set with 3T3-L1 [5], in the data set with 3T3-L1 [10], with 3T3-L1 [11], in the data set on 3T3-L1 [12] and in the data set with 3T3-L1 [13] was Active. The values for the fold change (FC) in the data set filed under Mus musculus [6] and in the data set listed under Mus musculus [7] were 3.45 and 2.98, respectively. In addition, the inhibition entry in the data set on 3T3-L1 [1] is “Dose-dependent effect”. In addition, in the data set on 3T3-L1 [8], the inhibition result was “Active”.
On to `O=c1cc(O)cc(/C=C/c2ccco2)[nH]1`, for which, in the data set with 3T3-L1 [1], the inhibition result is “Dose-dependent effect”.
With `O=c1cc(O)cc(/C=C/c2cccs2)[nH]1`, the inhibition entry in the data set with 3T3-L1 [1] is “Dose-dependent effect”.
`Oc1ccc(/C=C/c2cc(O)cc(O)c2)cc1` [RESVERATROL]: in data set [2], the midpoint of cytotoxicity, the CC50 at 24 h, lay at 22.8 µM. The inhibition result with 3T3-L1 [8] was “Active”.
In turn, `Cc1ccc(/C=C/c2cc(O)cc(=O)[nH]2)o1` returned a CC50 at 24 h in data set [2] of over 1000 µM. Moreover, the outcome in the data set with 3T3-L1 [3] and in the data set on 3T3-L1 [9] was inactive. The outcome in the data set on 3T3-L1 [14], in the data set on 3T3-L1 [5], in the data set with 3T3-L1 [15], in the data set on 3T3-L1 [10], in the data set on 3T3-L1 [16] and in the data set with 3T3-L1 [11] was Active. The result with 3T3-L1 [12] and in the data set on 3T3-L1 [13] was Active. Moreover, the fold change (FC) in the data set filed under Mus musculus [6] stood at 3.1; in the data set filed under Mus musculus [7], 4.12. The inhibition result in the data set on 3T3-L1 [1] was “Dose-dependent effect”. In addition, the inhibition entry in the data set on 3T3-L1 [8] is “Active”.
On to `COc1ccc2cc3[n+](cc2c1OC)CCc1cc2c(cc1-3)OCO2`, for which the inhibition result in the data set with 3T3-L1 [8] is “Active”.
On to `O=c1cc(O)cc(/C=C/c2ccccc2)[nH]1`, for which, in the data set with 3T3-L1 [1], the inhibition entry is “Dose-dependent effect”.
